ChEMBL document CHEMBL1123461, “Studies on 1,2,3-triazoles. 13. (Piperazinylalkoxy) [1]benzopyrano[2,3-d]-1,2,3-triazol-9(1H)-ones with combined H1-antihistamine and mast cell stabilizing properties” (J Med Chem, 1986)
Activity calls are given as the source filed them. The calls are words filed in the database; no cut-off is given here.

Columns and labels:
[1] = target: Histamine H1 receptor (Cavia porcellus) (UniProt P31389); assay: Compound was tested for H1-antihistamine activity in guinea pig ileum; IA = Inactive; type: functional, tissue-based
Method in brief: (§1)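 Isolated guinea pig ileum under ca. 1 g tension in Tyrode solution, with isotonic recording of histamine contractions. Method A: repeat histamine dose-response curves at increasing antagonist concentrations, then Schild plot of log(DR−1) vs −log molar concentration; pA2 is the abscissa intercept. Method B: 10-min antagonist exposure, then double histamine dose (~50% maximal single dose), three antagonist doses each tested three times.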

Rattus norvegicus [2] = organism: Rattus norvegicus; assay: Compound was tested for the inhibition of release of histamine in rat passive peritoneal anaphylaxis; type: functional, organism-based
Method in brief: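 Rat passive peritoneal anaphylaxis: antiserum i.p. sensitization for 2 h, then i.p. ovalbumin challenge (0.4 mg/mL in 5 mL Tyrode). Compound given i.p. in saline 30 s before antigen; dose expressed as concentration in 6 mL fluid. Peritoneal fluid taken at 5 min, supernatant TCA-treated, histamine measured spectrofluorimetrically. 5–7 rats/dose; % inhibition vs positive controls; ED50 from log-dose regression.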

Histamine H1 receptor [3] = target: T1, Histamine H1 receptor (Cavia porcellus, UniProt P31389); assay: Compound was tested for H1-antihistamine activity in guinea pig ileum.; type: functional, tissue-based; details: read-out: pA2 (converted); method in brief: as §1
Rattus norvegicus [4] = organism: Rattus norvegicus; assay: Compound was tested for the inhibition of release of extravasation in rat passive peritoneal anaphylaxis; type: functional, organism-based
Method in brief: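 Rats passively sensitized i.p. with 2 mL 1:5 rat antiserum. Two hours later, i.v. Pontamine Sky Blue, then i.p. challenge with 5 mL Tyrode containing 0.4 mg/mL ovalbumin and heparin. Compound given i.p. in 1 mL saline 30 s before antigen; dose expressed as concentration in 6 mL injected. Peritoneal fluid collected at 5 min; dye read at OD 625 nm. 5–7 rats/dose; ED50 from log-dose regression.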

Histamine H1 receptor [5] = target: T1, Histamine H1 receptor; assay: H1-antihistamine activity in guinea pig ileum; type: functional, tissue-based; details: read-out: pA2 (converted); method in brief: as §1

T1 sequence (P31389 whole entry): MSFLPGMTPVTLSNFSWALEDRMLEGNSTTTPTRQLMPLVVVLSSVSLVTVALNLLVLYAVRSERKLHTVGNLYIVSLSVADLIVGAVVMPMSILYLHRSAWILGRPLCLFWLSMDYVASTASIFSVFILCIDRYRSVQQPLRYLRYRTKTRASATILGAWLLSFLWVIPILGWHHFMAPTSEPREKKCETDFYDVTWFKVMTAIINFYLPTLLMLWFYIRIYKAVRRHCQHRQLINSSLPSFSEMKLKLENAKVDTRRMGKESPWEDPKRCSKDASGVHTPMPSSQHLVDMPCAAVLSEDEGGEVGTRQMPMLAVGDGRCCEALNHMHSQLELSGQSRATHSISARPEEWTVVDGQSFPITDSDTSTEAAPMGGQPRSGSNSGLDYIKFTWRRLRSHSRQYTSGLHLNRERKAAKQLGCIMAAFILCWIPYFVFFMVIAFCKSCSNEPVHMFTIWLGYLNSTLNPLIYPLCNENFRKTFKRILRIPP
Histamine H1 receptor (Cavia porcellus), sequence (P31389 whole entry): as above

SMILES	pA2 [1]	IC50 (Rattus norvegicus [2])	Kb (Histamine H1 receptor [3])	IC50 (Rattus norvegicus [4])	Kb (Histamine H1 receptor [5])
O=C(O)c1cc(=O)c2c(OCC(O)COc3cccc4oc(C(=O)O)cc(=O)c34)cccc2o1	inactive				
COc1ccc(CN(CCN(C)C)c2ccccn2)cc1 [PYRILAMINE]		> 200000 nM			
COc1ccc(CN2CCN(CCCOc3ccc4c(O)c5nnnc-5oc4c3C)CC2)cc1			63.1 nM		
Oc1c2nnnc-2oc2cc(OCCCN3CCN(Cc4ccc(Cl)cc4)CC3)ccc12		5400 nM		31 µM	0.794 nM
CN1CCC(=C2c3ccccc3CC(=O)c3sccc32)CC1 [KETOTIFEN]		> 200000 nM			
Cc1c(OCCCN(C)CCN(C)Cc2ccc(Cl)cc2)ccc2c(O)c3nnnc-3oc12			79.4 nM		

The remaining molecules from weak to strong by IC50 (Rattus norvegicus [2]), led by results:

pA2 [1]	IC50 (Rattus norvegicus [2])	Kb (Histamine H1 receptor [3])	IC50 (Rattus norvegicus [4])	Kb (Histamine H1 receptor [5])	SMILES
	2300 nM		10 µM	3.98 nM	Cc1c(OCCCN2CCN(Cc3ccccc3Cl)CC2)ccc2c(O)c3nnnc-3oc12
	1000 nM		> 20 µM	3.98 nM	Cc1c(OCCCN2CCN(Cc3cccc(Cl)c3)CC2)ccc2c(O)c3nnnc-3oc12
	890 nM	15.8 nM	> 20 µM		Cc1ccc(CN2CCN(CCCOc3ccc4c(O)c5nnnc-5oc4c3C)CC2)cc1
	840 nM		55 µM	1.58 nM	Cc1c(OCCCN2CCN(Cc3ccc(Cl)cc3)CC2)ccc2c(O)c3nnnc-3oc12
	100 nM		> 20 µM	15.8 nM	Cc1c(OCCCN2CCN(Cc3ccccn3)CC2)ccc2c(O)c3nnnc-3oc12
